Among the data in ChEMBL document CHEMBL1140329, “Control of protein-protein interactions: structure-based discovery of low molecular weight inhibitors of the interactions between Pin1 WW domain and phosphopeptides” (J Med Chem, 2005) are Kd values, retold here.

Molecules are shown by their SMILES. Where a SMILES comes first, the peptide text is derived from it. [ ]: non-standard residue; d: D form. The star is where a group is joined. pT = C[C@@H](OP(=O)(O)O)[C@H](N)C(=O)O; Fmoc = O=C(OCC1c2ccccc2-c2ccccc21)*; Hydrocinnamoyl = O=C(CCc1ccccc1)*; ΔPro = O=C(O)[C@@H]1C=CCN1; Thz = O=C(O)[C@@H]1CSCN1; PhAc = O=C(Cc1ccccc1)*

In this test the target is Peptidyl-prolyl cis-trans isomerase NIMA-interacting 1 (Homo sapiens, UniProt Q13526). As to the kind of experiment: Dissociation constant for human peptidyl-prolyl cis-trans isomerase NIMA-interacting 1. In short, it runs like this: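 15N-labeled Pin1 WW domain (His6-tagged, expressed in E. coli BL21(DE3)) in 25 mM deuterated Tris-HCl pH 6.8, 50 mM NaCl, 5 mM DTT, 2.5 mM EDTA, 10% D2O; 600 MHz 1H-15N HSQC at 293 K. 50 μM protein titrated with ligand 0.025–1 mM final; chemical shift perturbations fitted to a single-site equation for KD.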
Chain of Peptidyl-prolyl cis-trans isomerase NIMA-interacting 1 (Q13526 whole entry, the tested form may be a part): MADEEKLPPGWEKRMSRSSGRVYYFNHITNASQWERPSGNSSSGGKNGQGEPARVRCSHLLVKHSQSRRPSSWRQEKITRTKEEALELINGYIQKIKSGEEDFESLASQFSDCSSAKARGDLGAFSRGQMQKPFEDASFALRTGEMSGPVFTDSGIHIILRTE
One may read the Kd as the free concentration of one partner at which half of the binding sites on the other are occupied at equilibrium, for simple one-to-one binding. Compound `C[C@@H](OP(=O)(O)O)[C@H](NC(=O)CCCc1ccccc1)C(=O)N1CC=C[C@H]1C(N)=O` had a Kd of 28 µM.

In the case of `NC(=O)[C@@H]1CCCN1C(=O)CCNS(=O)(=O)C(F)(F)F`, the Kd was more than 2000 µM.

Regarding `NC(=O)[C@@H]1CCCN1C(=O)CCP(=O)(O)O`, the Kd is more than 2000 µM.

As for `NC(=O)[C@@H]1CCCN1C(=O)CC/N=c1\c(O)c(O)c1=O`, the Kd is more than 2000 µM.

On to `NC(=O)[C@@H]1CCCN1C(=O)CCC(=O)O`, for which the Kd is more than 2000 µM.

The compound `C[C@@H](OP(=O)(O)O)[C@H](NC(=O)CCCCc1ccccc1)C(=O)N1CCC[C@H]1C(N)=O` gave a Kd of 48 µM.

`NC(=O)[C@@H]1CCCN1C(=O)CCCC(=O)O`: the Kd is more than 2000 µM.

As to `C[C@@H](OP(=O)(O)O)[C@H](NC(=O)CCCc1ccccc1)C(=O)N1CCC[C@H]1C(N)=O`, the Kd came out at 30 µM.

The compound `CC(=O)N[C@H](C(=O)N1CCC[C@@H]1C(N)=O)[C@@H](C)OP(=O)(O)O` returned a Kd of 100 µM.

Turning to `NC(=O)[C@@H]1CCCN1C(=O)[C@H](CCC/N=c1\c(O)c(O)c1=O)NC(=O)OCC1c2ccccc2-c2ccccc21`, the Kd came out at 910 µM. This Kd lies about 9.1-fold higher than the previous one.

Turning to `NC(=O)[C@@H]1CCCN1C(=O)[C@H](CCCCNc1c(O)c(=O)c1=O)NC(=O)OCC1c2ccccc2-c2ccccc21`, binding was put at a Kd of 540 µM.

In turn, `C[C@@H](OP(=O)(O)O)[C@H](NC(=O)C(c1ccccc1)c1ccccc1)C(=O)N1CCC[C@H]1C(N)=O` returned a Kd of 38 µM.

`CC(=O)N[C@H](C(=O)N1C[C@@H](F)C[C@H]1C(N)=O)[C@@H](C)OP(=O)(O)O` came in with a Kd of 420 µM.

Regarding `C[C@@H](OP(=O)(O)O)[C@H](NC(=O)CCC(C)(c1ccc(O)cc1)c1ccc(O)cc1)C(=O)N1CC=C[C@H]1C(N)=O`, the Kd came out at 5 µM.

Take `CC(=O)N[C@@H](CCC(=O)O)C(=O)N1CCC[C@H]1C(N)=O` (Ac-Glu-Pro-NH2): the Kd was more than 2000 µM.

`CC(=O)N[C@H](C(=O)N1CSC[C@H]1C(N)=O)[C@@H](C)OP(=O)(O)O` (Ac-[pT]-[Thz]-NH2) had a Kd of 400 µM.

On to `CC(=O)N[C@H](C(=O)N1CC=C[C@H]1C(N)=O)[C@@H](C)OP(=O)(O)O` (Ac-[pT]-[ΔPro]-NH2), for which binding was characterised by a dissociation constant (Kd) of 18 µM.

Consider `C[C@@H](OP(=O)(O)O)[C@H](NC(=O)OCC1c2ccccc2-c2ccccc21)C(=O)N1CCC[C@H]1C(N)=O` (Fmoc-[pT]-Pro-NH2), for which the affinity, expressed as Kd, was 15 µM.

Turning to `C[C@@H](OP(=O)(O)O)[C@H](NC(=O)OCC1c2ccccc2-c2ccccc21)C(=O)N1CC=C[C@H]1C(N)=O` (Fmoc-[pT]-[ΔPro]-NH2), the affinity, expressed as Kd, was 66 µM.

As for `C[C@@H](OP(=O)(O)O)[C@H](NC(=O)CCc1ccccc1)C(=O)N1CCC[C@H]1C(N)=O` (Hydrocinnamoyl-[pT]-Pro-NH2), the Kd amounted to 32 µM.

`C[C@@H](OP(=O)(O)O)[C@H](NC(=O)Cc1ccccc1)C(=O)N1CCC[C@H]1C(N)=O` (PhAc-[pT]-Pro-NH2) gave a Kd of 35 µM.

As for `CC(=O)N[C@H](C(=O)N1CCC1C(N)=O)C(C)OP(=O)(O)O` (single isomer, unassigned), the Kd stood at 160 µM.

In turn, `CC(=O)N[C@H](C(=O)N1CC(F)CC1C(N)=O)[C@@H](C)OP(=O)(O)O` (single isomer, unassigned) registered a Kd of 36 µM.

Compound `CC(=O)N[C@H](C(=O)N1CC(O)CC1C(N)=O)[C@@H](C)OP(=O)(O)O` (single isomer, unassigned) had a Kd of 800 µM. This Kd is about 22-fold higher than that of the compound before.

In the case of `CC(=O)N[C@H](C(=O)N1CCCCC1C(N)=O)C(C)OP(=O)(O)O` (single isomer, unassigned), the Kd worked out at 140 µM.
